# Compound activity deposited in PubChem by Johns Hopkins Ion Channel Center.
# KCNK3 inh: human KCNK3 channel inhibition, primary screen. O14649. CHO-KCNK3 thallium flux, FluxOR fluorescence; stronger effect = lower value. B-score at 10 µM. hit rate 0.84% among 340,000. AID 602410;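 active means B-score under library mean minus 4 SD, starting fluorescence ratio at most library mean plus 5 SD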;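 further: more negative B-score means stronger inhibition of thallium flux through KCNK3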
# KCNQ1 inh: blocks the human KCNQ1 potassium channel; CHO-K1 KCNQ1, FluxOR thallium flux fluorescence; stronger effect = higher value; P51787; hit rate 1.3% among 310,000; B-score at 10 µM; AID 2642;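 active means compounds whose thallium flux B-score, printed positive for inhibition, exceeds three library SD while starting fluorescence stays within three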;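 further: channel opened by potassium depolarization with thallium stimulus after 20 min compound exposure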
# KCNQ1 act: potentiates or activates the human KCNQ1 potassium channel | P51787 | CHO-K1 KCNQ1, thallium flux FluxOR fluorescence; stronger effect = higher value | B-score at 10 µM | hit rate 0.35% among 310,000;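 active means fluorescence ratio B-score, a plate-corrected score, at least three library SD, with initial intensity B-score within 5 SD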
#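 Assay system: CHO-K1 cells stably expressing KCNQ1; Medium: assay buffer with matched DMSO; Also added: K+/Tl+ depolarizing stimulus; Dosing: single dose; Timing: dye 90 min, compound 20 min, room temperature; Measured by: kinetic FluxOR thallium fluorescence, 10-s 1-Hz baseline, 110-s post-stimulus read; Read-out: peak-minus-minimum fluorescence over initial fluorescence, negative-control normalized, B-scored.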
# hERG rescue: shields human hERG channel from block by proarrhythmic agents | Q12809 | CHO-hERG, FluxOR thallium flux, dofetilide IC70 present | activation (rescue from dofetilide block), less the hit threshold, % at 10 µM | hit rate 0.51% among 310,000 | AID 1511;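 active means activation above the mean of controls blocked by dofetilide plus 5 SD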;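 further: thallium influx through hERG after potassium depolarization seen as dye fluorescence rise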
# Kir21 block: inhibitors of mouse Kir2.1 inward-rectifier potassium channel | P35561 | HEK293-Kir2.1, FluxOR thallium flux fluorescence; stronger effect = lower value | B-score at 10 µM | hit rate 0.85% among 310,000;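 active means fluorescence ratio B-score at or below minus 3 SD of library scores, with starting-brightness B-score within 2 SD, cut at about -4.2 in these data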;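 further: channel flux triggered by added potassium and thallium sulfate stimulus; B-score of peak minus minimum fluorescence over baseline after thallium stimulus; more negative B-score means stronger Kir2.1 block with less thallium influx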
# KCNK9 inh: inhibitors of human KCNK9 two-pore domain potassium channel. Q9NPC2. HEK293 KCNK9, FluxOR thallium flux fluorescence; stronger effect = lower value. B-score at 10 µM. hit rate 1.2% among 310,000. AID 488922;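 active means ratio B-score over 3 SD below the library mean, with starting fluorescence within 5 SD of its mean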;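 further: negative B-score means less thallium flux so channel inhibition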
# KCNK9 block conf: human KCNK9 inhibitor confirmation | hit rate 43% among 4,900 | shares compounds with KCNK9 inh | AID 492992 | inhibition, % at 10 µM | HEK293 KCNK9 cells, FluxOR thallium flux fluorescence;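 active means thallium signal inhibited by more than 5 SD of the compound-free buffer control wells, on both duplicate plates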
# Kir2-1 spec: mouse Kir2.1 off-target activity of KCNK9 modulators | shares compounds with KCNK9 inh | Kir2.1 cells, FluxOR thallium flux fluorescence | inhibition, % at 10 µM | hit rate 4% among 4,900 | AID 492993;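 active means thallium signal drop more than 5 SD beyond the mean of the no-compound control wells, seen in both duplicate plates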;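 further: signal is fluorescence rise after thallium addition divided by baseline fluorescence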
# KCNK9 uninduced: second counter-screen for KCNK9 modulators: effect in non-induced cells | shares compounds with KCNK9 inh | non-induced KCNK9-HEK293, FluxOR thallium flux | inhibition, % at 10 µM | hit rate 40% among 4,900;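 active means thallium signal drop beyond 5 SD of the untreated control mean, on both duplicate plates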
# KCNK3 confirm: confirmation of human KCNK3 two-pore domain potassium channel inhibitors; CHO-KCNK3 thallium flux, FluxOR fluorescence; 0% buffer, 100% carvedilol maximal block; AID 651638; ratio percent of control, % at 10 µM; shares compounds with KCNK3 inh; hit rate 99% among 2,400;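 active means ratio percent of control, averaged over triplicates, above buffer control mean plus 5 SD, cut at about 64% in these data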;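 further: ratio is the fluorescence rise from min to max over baseline after thallium stimulus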
# KCNK3 noninduced: activity in cells without induced KCNK3 expression. shares compounds with KCNK3 inh. non-induced KCNK3 parental cells, FluxOR thallium flux; stronger effect = lower value. thallium flux ratio (lower = more inhibition) at 10 µM. hit rate 40% among 2,400;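 active means thallium flux ratio, averaged over three wells, more than 5 SD below the buffer control mean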;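 further: host cells are CHO cells without KCNK3 induction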
# Hits are given with their value; . = inactive; / = not tested or not shown. The list is not random: actives were taken first. Their share in the collection is about 3.7%.
SMILES,KCNK3 inh,KCNQ1 inh,KCNQ1 act,hERG rescue,Kir21 block,KCNK9 inh,KCNK9 block conf,Kir2-1 spec,KCNK9 uninduced,KCNK3 confirm,KCNK3 noninduced
O=C(COC(=O)c1ccc[n+]([O-])c1)Nc1cc([N+](=O)[O-])ccc1Cl,.,/,/,/,/,/,/,/,/,/,/
COc1ccc(CCN2CCCn3c2nc2c3c(=O)[nH]c(=O)n2C)cc1OC,.,.,.,.,.,.,/,/,/,/,/
C=CCC[C@@H](Cc1ccc(F)cc1)C(=O)OC[C@@H](Cc1ccccc1)NC(=O)[C@@H](CC=C)CC(=O)N[C@@H](CO)Cc1ccccc1,.,/,/,/,/,/,/,/,/,/,/
Cc1ccc(NC(=O)CCSc2nnc(C)s2)cc1,.,.,.,.,.,.,/,/,/,/,/
COc1ccc(-c2cc(C(F)(F)F)n3ncc(C(=O)N(C)Cc4ccccc4)c3n2)cc1,.,.,.,.,.,.,.,.,.,/,/
CCOC(=O)C1CCN(CCCSc2ccc(C)cc2)CC1,.,.,.,.,.,.,.,.,.,/,/
COc1ccc2[nH]c(C)c(CCN(Cc3cccs3)C(=S)Nc3ccccc3)c2c1,-13,.,.,.,.,-11,38%,.,34%,130,0.13
Cc1nc2c(-c3ccc(F)cc3)c(C)nn2c(C)c1CCC(=O)N1CCC(Cc2ccccc2)CC1,-10,.,.,.,.,-9.8,.,.,42%,115,.
Cc1cc(C)c(OCCCCN(C)C)c(Br)c1,.,.,.,.,.,.,/,/,/,/,/
CCOC(=O)C1CCN(Cc2cc(C(C)(C)C)c(O)c(C(C)(C)C)c2)CC1,.,.,.,.,.,.,.,.,.,/,/
Cc1ccc(Cl)cc1N1CCN(C2CCCCC2NS(=O)(=O)c2ccccc2)CC1 (configuration not stated),-9.3,.,.,.,.,-17,54%,.,43%,112,0.14
COc1cccc(OCCn2cc(C(=O)c3ccco3)c3ccccc32)c1,-11.5,.,.,.,.,-15.3,51.5%,.,.,118.7,0.14
O=C(Nc1ccccc1N1CCN(C(=O)c2ccccc2)CC1)c1ccc(Cl)cc1,-15.1,.,.,.,.,-13.4,37.0%,.,.,113.0,.
COc1cc2c(c3oc(-c4ccccc4)cc(=O)c13)C=CC(C)(C)O2,-8.8,.,.,.,.,-9.4,44%,.,.,122,0.14
COc1ccc(C(=O)c2coc3c2C(=O)C(=O)c2ccccc2-3)cc1,-8.9,.,.,.,.,-21,78%,.,46%,108,0.15
CC(C)(C)NC(=O)CC(c1ccccc1)c1ccccc1O (configuration not stated),.,.,.,.,.,.,/,/,/,/,/
O=C(Oc1ccc(C(=S)N2CCOCC2)cc1Br)c1cc(Cl)ccc1Cl,-9.41,.,.,.,.,-13.7,48.5%,.,35.0%,99.0,.
C/C=C/C(=O)N[C@@H]1c2ccccc2CC[C@@H]1OCc1ccccc1,.,/,/,/,/,/,/,/,/,/,/
S=C(NCc1ccccc1)NCc1cccc(Cl)c1,.,.,.,.,.,.,/,/,/,/,/
COc1ccccc1C/C(N)=N/OC(=O)COc1ccc(C)cc1,.,.,.,.,.,.,/,/,/,/,/
Cc1ccc2c(c1)N(CCCC(=O)NCCC1=CCCCC1)C(=O)CO2,.,.,.,.,.,.,.,.,.,/,/
Fc1ccc(Sc2nc(-c3ccccc3)nnc2C(F)(F)F)cc1,.,.,.,.,.,.,.,.,.,/,/
O=S(=O)(c1ccc(Br)s1)N1CCN(Cc2ccc3c(c2)OCO3)CC1,.,.,.,.,.,.,.,.,.,/,/
CCN(Cc1ccccc1)S(=O)(=O)c1ccc(OC)c2ncccc12,.,.,.,.,.,.,/,/,/,/,/
COc1ccc(C2CC(c3cccs3)=NN2C(=O)COC(=O)C2CCCCC2)cc1OC (configuration not stated),-9.6,.,.,.,.,-15,43%,.,38%,103,.
SMILES,KCNK3 inh,KCNQ1 inh,KCNQ1 act,hERG rescue,Kir21 block,KCNK9 inh,KCNK9 block conf,Kir2-1 spec,KCNK9 uninduced,KCNK3 confirm,KCNK3 noninduced
CCOc1ccc(CCNC(=O)COC(=O)c2cccc(S(=O)(=O)N3CCCC3)c2)cc1OCC,-9.2,.,.,.,.,-9.4,38%,.,36%,65,.
O=C(CN1CCN(C(=O)C2CCN(C(=O)/C=C/c3ccccc3)CC2)CC1)Nc1ccc(F)cc1,.,/,/,/,/,/,/,/,/,/,/
O=C(CSc1ncccn1)N1CCC(Cc2ccccc2)CC1,.,.,.,.,.,.,/,/,/,/,/
COc1cc(/C=C2\C(=N)N3N=C(S(C)(=O)=O)SC3=NC2=O)cc(OC)c1OCCOc1ccc(C)cc1,-12,.,.,.,.,.,.,.,.,99,0.14
O=C(NCc1cn(-c2ccccc2)nc1-c1ccc(F)cc1)c1cccc([N+](=O)[O-])c1,-8.8,.,.,.,.,-16.7,77.5%,.,31.0%,104.0,0.14
COCCn1c(SCc2ccc(OC)c(F)c2)nc2ccccc2c1=O,-11.9,.,.,.,.,-16.1,79.0%,.,64.5%,106.0,.
COc1cc(/C=C2/C(=O)NN(c3ccc(C)c(Cl)c3)C2=O)cc([N+](=O)[O-])c1O,.,.,.,.,.,.,/,/,/,/,/
O=C(Nc1cccc(NC(=O)c2c(F)cccc2F)n1)c1c(F)cccc1F,-10.9,.,8,.,.,-11,50.0%,.,30.0%,101.0,.
COc1ccccc1OCC(=O)Nc1cccc(-c2nc3ccccc3o2)c1,.,.,.,.,.,-11.6,45.0%,.,.,113.7,.
O=C(Cn1cc2c(n1)CCCC2)Nc1cc(-c2cccc(Cl)c2)no1,.,.,.,.,.,-15,60%,.,.,/,/
C[C@H](NC(=O)c1ccccc1Cl)C(=O)OC(C(=O)Nc1cc(C(F)(F)F)ccc1Cl)c1ccccc1 (some centres not stated),-11,.,.,.,.,-18,68%,.,40%,108,.
O=C(O)c1ccc(-c2nc(-c3ccc(Cl)c(Cl)c3)cs2)cc1,.,.,.,.,.,.,.,.,.,/,/
COc1ccc(-c2nc3ccccn3c2NCc2ccc3c(c2)OCO3)cc1,-9.71,.,.,.,.,-9.56,47.5%,.,.,109.7,.
